Test [1] relates to PIKfyve. In words: Vacuolar enlargement assay in Vero cells. The format is cell-based.
Test [2] concerns the target T1, PI5P4Kα (Homo sapiens, UniProt P48426).
T1 sequence (P48426 1-406): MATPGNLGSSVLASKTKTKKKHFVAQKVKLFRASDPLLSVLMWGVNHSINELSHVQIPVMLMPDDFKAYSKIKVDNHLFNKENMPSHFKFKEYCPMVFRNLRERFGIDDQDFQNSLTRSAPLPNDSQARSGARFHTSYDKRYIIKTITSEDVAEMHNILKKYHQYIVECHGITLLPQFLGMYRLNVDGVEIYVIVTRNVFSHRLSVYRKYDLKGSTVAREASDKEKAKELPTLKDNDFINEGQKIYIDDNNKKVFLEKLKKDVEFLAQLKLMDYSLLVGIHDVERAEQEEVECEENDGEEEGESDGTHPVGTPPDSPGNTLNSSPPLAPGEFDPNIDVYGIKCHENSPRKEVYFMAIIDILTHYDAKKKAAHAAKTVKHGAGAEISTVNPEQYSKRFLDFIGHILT
In words: Radiometric TLC kinase assay. In kind it is biochemical. A digest of the protocol: (§1)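 Purified PI5P4K (0.1 μg) was preincubated with DMSO or test compound at various concentrations in 50 mM HEPES pH 7.4, 10 mM MgCl2. Sonicated lipid substrate, 10 μM unlabeled ATP and [γ-32P]ATP were then added. Reaction ran 10 min at room temperature. Radiolabeled PI(4,5)P2 product was quantified by phosphorimager.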

The target of test [3] is T2, PI5P4Kβ (Homo sapiens, UniProt P78356).
T2 sequence (P78356 1-416): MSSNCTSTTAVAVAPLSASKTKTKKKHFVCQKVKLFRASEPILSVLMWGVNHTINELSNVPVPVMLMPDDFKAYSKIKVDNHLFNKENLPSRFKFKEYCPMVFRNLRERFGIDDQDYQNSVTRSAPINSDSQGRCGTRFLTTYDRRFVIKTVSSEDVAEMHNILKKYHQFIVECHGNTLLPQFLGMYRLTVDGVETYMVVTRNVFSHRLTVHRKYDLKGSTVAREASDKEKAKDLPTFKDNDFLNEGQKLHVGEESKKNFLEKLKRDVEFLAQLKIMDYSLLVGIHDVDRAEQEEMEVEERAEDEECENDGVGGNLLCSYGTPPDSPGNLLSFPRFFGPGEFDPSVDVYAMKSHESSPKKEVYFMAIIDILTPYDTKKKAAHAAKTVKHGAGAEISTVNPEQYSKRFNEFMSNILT
In words: Radiometric TLC kinase assay. The format is biochemical. The method in brief:
as §1

The next test addresses T3, PI5P4Kγ (Homo sapiens, UniProt Q8TBX8).
T3 sequence (Q8TBX8 1-421): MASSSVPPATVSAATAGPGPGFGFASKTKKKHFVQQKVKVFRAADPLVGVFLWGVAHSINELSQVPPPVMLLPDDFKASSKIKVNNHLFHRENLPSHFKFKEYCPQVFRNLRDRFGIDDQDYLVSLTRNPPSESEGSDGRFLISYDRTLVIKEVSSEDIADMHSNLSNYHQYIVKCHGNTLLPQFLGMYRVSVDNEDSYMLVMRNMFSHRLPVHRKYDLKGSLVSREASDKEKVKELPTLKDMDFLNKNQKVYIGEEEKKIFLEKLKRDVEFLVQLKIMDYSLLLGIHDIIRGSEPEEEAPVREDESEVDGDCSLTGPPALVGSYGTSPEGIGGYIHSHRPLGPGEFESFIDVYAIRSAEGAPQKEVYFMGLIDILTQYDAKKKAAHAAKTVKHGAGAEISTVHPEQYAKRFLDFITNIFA
In words: Radiometric TLC kinase assay. The format is biochemical. The conditions noted are these: Fig. S1B-C.

Test [4] has as its target T1, PI5P4Kα. In words: Intact electrospray MS covalent labeling. The note with it: within 2 h; 5 μM inhibitor, 37°C. The format is binding. A digest of the protocol: (§2)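 Intact mass read by LC-ESI-MS on reversed phase. Modified site mapped by TCEP (10 mM final) reduction, iodoacetamide (22.5 mM final) alkylation, Asp-N or Glu-C digestion overnight at 37°C, then nanoLC-MS.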

Test [5] has as its target T2, PI5P4Kβ. In words: Intact electrospray MS covalent labeling. The format is binding. The conditions noted are these: within 2 h; 5 μM inhibitor, 37°C. The method in brief: as §2
Test [6] addresses T4, PIKfyve (Homo sapiens, UniProt Q9Y2I7). In words: DiscoverX KINOMEScan. The format is binding.
Test [7] addresses T4, PIKfyve. In words: Fixed time-point ADP-Glo assay. The format is biochemical.
The next test has as its target PI4P5Kα (Homo sapiens, UniProt Q99755). In words: Lipid kinase off-target inhibition assay. The note with it: Fig. S3C. In kind it is biochemical.
For a further test, the target named is PI4P5Kβ (Homo sapiens, UniProt O14986). In words: Lipid kinase off-target inhibition assay. The format is biochemical. The note with it: Fig. S3C.
The target in the next test is PI4P5Kγ (Homo sapiens, UniProt O60331). In words: Lipid kinase off-target inhibition assay. The format is biochemical. The conditions noted are these: Fig. S3C.
Test [8] addresses top off-targets except for BRK and ABL1. In words: Z'LYTE kinase assay. In kind it is biochemical. The note with it: Fig. S4A. The method in brief:
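ATP at apparent Km. Kinases tested were TYK2, RPS6KA4 (MSK2), CSNK2A2 (CK2α2), KIT and PDGFRB.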

The next test relates to PI5P4K. In words: Competitive streptavidin pulldown after pre-treating HEK293T cells. The format is cell-based. The method in brief:
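HEK293T cells grown to 90–95% confluence were pretreated 6h with DMSO or varying test compound concentrations, then washed twice in cold PBS. Lysis on ice 60 min with protease inhibitors, cleared 20,000 × g 15 min at 4°C, protein-equalized by BCA. Lysates were rotated overnight at 4°C with 1 μM biotinylated probe, then 2h at RT, then on streptavidin resin 2h at 4°C. Beads washed ×5, boiled in LDS 95°C 10 min, immunoblotted.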

A further test has as its system AML/ALL cell lines. In words: 72 h Cell-Titer Glo proliferation assay. In kind it is cell-based. The conditions noted are these: all six AML/ALL cell lines. The method in brief: (§3)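 Cells plated in 96- or 384-well format and treated with test compound over a concentration range for 72h. Viability read by CellTiter-Glo luminescence. Leukemia lines cultured per ATCC/DSMZ recommendations in 5% CO2. K562 and KU812F came from an outside lab.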

Another test relates to K562 and KU812F. In words: Proliferation of BCR-ABL translocation containing cell lines. In kind it is cell-based. The note with it: Fig. S4C. A digest of the protocol:
as §3

Test [9] concerns HeLa cells. In words: TFEB nuclear localization immunofluorescence. In kind it is cell-based. The conditions noted are these: 0.25-1.0 μM overnight.
For test [10], the system named is HeLa cells. In words: RFP-GFP-LC3B tandem sensor autophagy flux assay. The format is cell-based. The note with it: 1 μM, 16 hours. The method in brief: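 HeLa cells (DMEM, 10% FBS) on coverslip-bottomed dishes were transduced with 40 particles/cell of the RFP-GFP-LC3B tandem sensor and cultured 16–24h. They were then exposed to DMSO, 50 μM chloroquine or 1 μM test compound for 16h. Live imaging at 37°C in phenol red-free DMEM by spinning-disk confocal microscopy.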

T4 sequence (Q9Y2I7 whole entry): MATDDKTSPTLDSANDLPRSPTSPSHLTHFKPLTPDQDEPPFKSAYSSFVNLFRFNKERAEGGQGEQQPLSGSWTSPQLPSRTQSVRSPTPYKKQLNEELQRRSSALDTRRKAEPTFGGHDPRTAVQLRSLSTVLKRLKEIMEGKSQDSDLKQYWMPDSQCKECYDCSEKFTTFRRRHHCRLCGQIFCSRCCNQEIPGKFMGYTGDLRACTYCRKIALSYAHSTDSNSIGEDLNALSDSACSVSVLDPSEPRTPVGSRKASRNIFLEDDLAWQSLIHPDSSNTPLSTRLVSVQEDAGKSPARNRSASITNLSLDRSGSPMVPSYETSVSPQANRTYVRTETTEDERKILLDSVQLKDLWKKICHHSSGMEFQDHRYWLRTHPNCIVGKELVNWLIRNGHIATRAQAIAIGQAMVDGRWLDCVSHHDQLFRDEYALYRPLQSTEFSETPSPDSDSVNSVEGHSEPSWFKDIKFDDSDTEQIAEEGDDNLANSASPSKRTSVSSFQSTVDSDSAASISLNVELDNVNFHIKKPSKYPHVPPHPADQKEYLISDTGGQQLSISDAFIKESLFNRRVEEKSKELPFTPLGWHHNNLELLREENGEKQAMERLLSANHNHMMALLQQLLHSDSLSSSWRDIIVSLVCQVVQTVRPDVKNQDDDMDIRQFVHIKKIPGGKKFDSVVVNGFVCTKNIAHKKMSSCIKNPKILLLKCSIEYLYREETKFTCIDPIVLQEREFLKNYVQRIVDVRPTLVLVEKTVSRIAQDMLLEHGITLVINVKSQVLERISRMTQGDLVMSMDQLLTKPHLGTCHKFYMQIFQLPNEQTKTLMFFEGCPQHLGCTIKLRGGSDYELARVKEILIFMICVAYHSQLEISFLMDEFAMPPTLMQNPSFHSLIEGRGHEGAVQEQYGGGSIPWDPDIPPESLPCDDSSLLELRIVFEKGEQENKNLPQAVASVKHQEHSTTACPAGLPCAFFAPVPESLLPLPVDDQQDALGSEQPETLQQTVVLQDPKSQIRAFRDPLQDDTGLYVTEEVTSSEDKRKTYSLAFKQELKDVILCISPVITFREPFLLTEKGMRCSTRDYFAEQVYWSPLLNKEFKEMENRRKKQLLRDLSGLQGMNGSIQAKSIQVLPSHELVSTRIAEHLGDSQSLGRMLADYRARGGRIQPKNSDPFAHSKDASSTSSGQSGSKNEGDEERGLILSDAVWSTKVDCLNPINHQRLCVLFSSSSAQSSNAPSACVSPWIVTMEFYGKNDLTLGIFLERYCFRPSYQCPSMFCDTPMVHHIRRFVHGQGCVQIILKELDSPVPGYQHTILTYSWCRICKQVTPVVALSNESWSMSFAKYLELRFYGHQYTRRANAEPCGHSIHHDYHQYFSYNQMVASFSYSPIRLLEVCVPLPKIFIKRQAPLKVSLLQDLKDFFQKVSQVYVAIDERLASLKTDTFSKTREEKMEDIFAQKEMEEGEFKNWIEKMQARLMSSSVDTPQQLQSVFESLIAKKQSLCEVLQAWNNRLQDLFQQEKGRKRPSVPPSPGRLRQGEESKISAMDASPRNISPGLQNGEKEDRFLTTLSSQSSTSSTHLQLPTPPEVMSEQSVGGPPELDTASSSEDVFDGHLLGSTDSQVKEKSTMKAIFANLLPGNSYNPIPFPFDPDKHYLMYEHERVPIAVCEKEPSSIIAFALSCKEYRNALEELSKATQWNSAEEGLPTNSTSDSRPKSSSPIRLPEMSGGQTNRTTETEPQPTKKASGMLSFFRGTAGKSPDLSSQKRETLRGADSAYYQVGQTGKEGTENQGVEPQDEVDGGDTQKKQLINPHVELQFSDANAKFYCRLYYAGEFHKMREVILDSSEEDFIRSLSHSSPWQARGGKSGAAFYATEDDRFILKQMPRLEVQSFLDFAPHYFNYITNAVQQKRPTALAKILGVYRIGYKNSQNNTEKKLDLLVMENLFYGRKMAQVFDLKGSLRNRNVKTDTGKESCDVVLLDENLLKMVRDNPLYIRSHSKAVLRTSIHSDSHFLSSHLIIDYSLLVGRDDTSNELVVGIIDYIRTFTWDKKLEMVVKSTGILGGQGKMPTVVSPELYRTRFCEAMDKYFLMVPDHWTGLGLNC
Chain of PI4P5Kγ (O60331 whole entry): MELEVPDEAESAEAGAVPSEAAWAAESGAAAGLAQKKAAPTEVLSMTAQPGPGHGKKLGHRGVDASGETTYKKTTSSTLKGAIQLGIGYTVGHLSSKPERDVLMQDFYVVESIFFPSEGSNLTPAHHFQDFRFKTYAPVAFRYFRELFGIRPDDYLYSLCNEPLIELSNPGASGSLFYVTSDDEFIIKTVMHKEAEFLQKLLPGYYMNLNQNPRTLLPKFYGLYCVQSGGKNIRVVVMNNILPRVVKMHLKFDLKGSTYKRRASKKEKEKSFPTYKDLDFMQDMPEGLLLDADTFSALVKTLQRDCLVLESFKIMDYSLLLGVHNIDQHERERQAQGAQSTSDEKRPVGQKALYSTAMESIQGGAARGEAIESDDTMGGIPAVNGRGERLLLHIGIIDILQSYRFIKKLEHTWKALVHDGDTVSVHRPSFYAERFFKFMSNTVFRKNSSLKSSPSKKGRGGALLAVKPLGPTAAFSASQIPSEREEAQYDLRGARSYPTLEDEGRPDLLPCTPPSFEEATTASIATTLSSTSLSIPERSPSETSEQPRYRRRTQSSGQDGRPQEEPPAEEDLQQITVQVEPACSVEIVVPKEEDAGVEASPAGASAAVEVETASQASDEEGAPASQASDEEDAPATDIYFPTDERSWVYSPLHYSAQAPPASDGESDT
Chain of PI4P5Kα (Q99755 whole entry): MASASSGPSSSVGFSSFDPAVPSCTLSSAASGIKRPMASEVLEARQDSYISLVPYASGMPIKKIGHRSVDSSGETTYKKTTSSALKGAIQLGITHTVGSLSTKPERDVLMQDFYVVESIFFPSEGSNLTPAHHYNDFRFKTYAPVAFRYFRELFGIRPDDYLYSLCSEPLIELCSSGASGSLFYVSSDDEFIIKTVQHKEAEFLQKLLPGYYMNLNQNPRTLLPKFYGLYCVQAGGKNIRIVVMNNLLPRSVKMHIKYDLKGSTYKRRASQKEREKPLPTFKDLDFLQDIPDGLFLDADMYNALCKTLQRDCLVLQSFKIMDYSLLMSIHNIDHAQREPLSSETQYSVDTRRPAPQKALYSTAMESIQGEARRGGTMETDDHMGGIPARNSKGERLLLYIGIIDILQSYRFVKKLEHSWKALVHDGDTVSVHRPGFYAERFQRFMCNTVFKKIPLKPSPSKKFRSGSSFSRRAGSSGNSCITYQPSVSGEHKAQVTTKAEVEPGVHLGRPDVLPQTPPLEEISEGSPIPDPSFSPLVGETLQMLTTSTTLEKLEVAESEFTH
Chain of PI4P5Kβ (O14986 whole entry): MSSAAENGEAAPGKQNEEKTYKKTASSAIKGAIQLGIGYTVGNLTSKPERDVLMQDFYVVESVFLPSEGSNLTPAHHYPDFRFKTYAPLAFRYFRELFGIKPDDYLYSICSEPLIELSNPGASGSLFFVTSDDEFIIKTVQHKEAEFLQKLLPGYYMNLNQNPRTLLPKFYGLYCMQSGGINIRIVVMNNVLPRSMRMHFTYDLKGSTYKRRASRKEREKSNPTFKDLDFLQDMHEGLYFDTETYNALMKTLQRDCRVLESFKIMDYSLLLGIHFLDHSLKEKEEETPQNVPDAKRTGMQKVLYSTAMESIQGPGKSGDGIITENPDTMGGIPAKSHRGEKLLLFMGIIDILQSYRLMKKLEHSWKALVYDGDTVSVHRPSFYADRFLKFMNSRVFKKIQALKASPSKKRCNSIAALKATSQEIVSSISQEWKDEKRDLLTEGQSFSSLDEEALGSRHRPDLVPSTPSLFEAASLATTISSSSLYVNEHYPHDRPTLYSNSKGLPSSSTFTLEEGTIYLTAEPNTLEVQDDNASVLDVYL

On to `Cc1cccc(/C=N/Nc2cc(N3CCOCC3)nc(OCCc3ccccn3)n2)c1` [apilimod, reference compound], for which the “concentration causing substantial vacuolar enlargement” value with PIKfyve [1] (positive control) came out at 10 nM.
As for `CN(C)C/C=C/C(=O)Nc1cccc(C(=O)Nc2ccc(Nc3nccc(-c4cccnc4)n3)cc2)c1` [JNK-IN-7, reference compound], the “inhibition of kinase activity (in words)” value against PI5P4Kα [2] (Fig. S1B-C), against PI5P4Kβ [3] (Fig. S1B-C) and at PI5P4Kγ was “inhibit” each time.
By IC50 is commonly meant the point on the concentration scale where inhibition reaches its midpoint. A lower IC50 goes with higher potency. Turning to `CN(C)C/C=C/C(=O)Nc1ccc(C(=O)Nc2cccc(Nc3cc(-c4c[nH]c5ccccc45)ncn3)c2)cc1` [THZ-P1-2], the figures for the “inhibition of PI-4,5-P2 formation” value on PI5P4Kα [2] (0.7 μM) and on PI5P4Kβ [3] (0.7 μM) were “approximately 75%” and approximately 50%, respectively. In addition, the covalent labeling on PI5P4Kα [4] and on PI5P4Kβ [5] was 100% throughout. Moreover, at PIKfyve [6], the “% DMSO control” value came out at 6.4 % DMSO control. Also, on PIKfyve [7], the IC50 was 40 nM. Besides, the “IC50 (in words)” value at PI4P5Kα is “low micromolar”; against PI4P5Kβ it was “low micromolar”; on PI4P5Kγ it was “low micromolar”; in test [8] it was “micromolar range”. In addition, the “inhibition of PIKfyve in cells (in words)” value with PIKfyve [1] (1 μM) is given as “failed to show inhibition”. The “earliest time of on-target engagement in washout pulldown” value in the test on PI5P4K (1 μM compound treatment, washout at 2 and 4 hours) turned out to be 2 h. Further, the “competition of pulldown by 1 μM dtb-THZ-P1-2 (in words)” value in the test with PI5P4K (pre-treatment of HEK293T cells) was “compete and block pulldown”. Further, in the test on AML/ALL cell lines, the “anti-proliferative IC50 (in words)” value is reported as “low micromolar range”. Besides, the “potency at killing cells versus imatinib, nilotinib and dasatinib (in words)” value with K562 and KU812F is recorded as “markedly less potent”. The “nuclear TFEB accumulation (in words)” value in the test on HeLa cells [9] was “increase”. Besides, the “GFP signal of RFP-GFP-LC3B sensor (in words)” value in the test with HeLa cells [10] was “marked increase”. The “RFP signal of RFP-GFP-LC3B sensor (in words)” value in the test with HeLa cells [10] is “moderate increase”.

The values above are taken from article PMC7286548 (Cell chemical biology, 2020).
